Active and inactive are the calls of the source. No cut-off for these calls is given here.
Tests used:
Prothrombin [1] = target: T1, Prothrombin (Homo sapiens, UniProt P00734); test: Inhibition of human thrombin assessed as inhibition of fibrinogen alpha-polymer formation at IC50 after 5 mins by SDS-PAGE analysis
Summary of the method: (§1)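 Fibrinogen isolated from human plasma, containing factor XIII (3 mg/ml in 50 mM TBS, 5 mM CaCl2), mixed with thrombin (final 10.4 nM) that was preincubated with compound. Incubated at 37 °C and stopped at 5, 15 or 30 min with urea/SDS/β-mercaptoethanol buffer. Run on 7.5 % SDS-PAGE with Coomassie stain. Aα, γ, γ–γ dimer and α-polymer bands scored.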

Prothrombin [2] = target: T1, Prothrombin; test: Inhibition of human thrombin amidolytic activity using D-Phe-Pip-Arg-pNA as substrate preincubated for 10 mins followed by substrate addition measured every 12 secs for 10 mins by spectrophotometric analysis
Prothrombin [3] = target: T1, Prothrombin; test: Inhibition of human thrombin assessed as inhibition of fibrinogen gamma-gamma chain formation at IC50 after 15 mins by SDS-PAGE analysis; summary of the method: as §1
Prothrombin [4] = target: T1, Prothrombin; test: Inhibition of human thrombin assessed as inhibition of fibrinogen alpha polymer formation at IC50 after 15 mins by SDS-PAGE analysis; summary of the method: as §1
Prothrombin [5] = target: T1, Prothrombin; test: Competitive inhibition of human thrombin using D-Phe-Pip-Arg-pNA as substrate preincubated for 10 mins followed by substrate addition measured every 12 secs for 10 mins by Lineweaver-Burk plot analysis
Prothrombin [6] = target: T1, Prothrombin; test: Inhibition of human thrombin assessed as inhibition of band decaying corresponding to fibrinogen Aalpha chains at IC50 after 30 mins by SDS-PAGE analysis; summary of the method: as §1
Prothrombin [7] = target: T1, Prothrombin; test: Inhibition of human thrombin assessed as inhibition of fibrinogen polymerization preincubated for 10 mins followed by fibrionogen addition measured for 20 mins
Summary of the method: (§2)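 Thrombin preincubated with compound 10 min at 37 °C, then added (final 10.4 nM) to human fibrinogen (3 mg/ml) in 50 mM TBS with 5 mM CaCl2, pH 7.4. Turbidity at 595 nm read every 12 s for 20 min at 37 °C. Vmax expressed as % of solvent control; 12 independent experiments in duplicate.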

Prothrombin [8] = target: T1, Prothrombin; test: Inhibition of human thrombin assessed as inhibition of fibrinogen gamma-gamma chain formation at IC50 after 5 mins by SDS-PAGE analysis; summary of the method: as §1
Prothrombin [9] = target: T1, Prothrombin; test: Inhibition of human thrombin assessed as inhibition of band decaying corresponding to fibrinogen gamma chains at IC50 after 30 mins by SDS-PAGE analysis; summary of the method: as §1
Prothrombin [10] = target: T1, Prothrombin; conditions: 5 uM
Prothrombin [11] = target: T1, Prothrombin; test: Inhibition of human thrombin assessed as response unit at 1000 uM by BIAcore analysis
Summary of the method: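 Thrombin amine-coupled on a CM5 chip (NHS/EDC, acetate pH 6.0), 25 °C, PBS pH 7.4 running buffer. Polyphenol (100 μl) injected for 600 s at 10 μl/min, followed by 200 s PBS dissociation. Bound level read in RU. Channel regenerated with 0.1 M NaOH and 0.1 M HCl.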

Prothrombin [12] = target: T1, Prothrombin; test: Inhibition of human thrombin assessed as decrease in platelet aggregation preincubated for 10 mins measured for 10 mins by dual channel chrono-log aggregometric analysis
Summary of the method: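 Gel-filtered (BSA–Sepharose 2B) human platelets at 1.5 × 10^5/μl in modified Tyrode's buffer pH 7.4, prewarmed 5 min at 37 °C with stirring. Thrombin (final 2.4 nM) preincubated 10 min at 37 °C with compound, then added. Turbidimetric aggregation recorded 10 min (0.77 % DMSO final). Result given as % of control; eight independent experiments in duplicate.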

Prothrombin [13] = target: T1, Prothrombin; test: Inhibition of human thrombin assessed as equilibrium association constant at 50 to 1000 uM by BIAcore analysis
Prothrombin [14] = target: T1, Prothrombin; conditions: 125 to 1000 uM
Prothrombin [15] = target: T1, Prothrombin; conditions: 125 to 1000 uM; remark: listed apart in the source
Prothrombin [16] = target: T1, Prothrombin; test: Inhibition of human thrombin amidolytic activity using D-Phe-Pip-Arg-pNA as substrate at 0.1 to 1000 uM preincubated for 10 mins followed by substrate addition measured every 12 secs for 10 mins by spectrophotometric analysis
Summary of the method: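 Human plasma thrombin (17.6 nM in 50 mM TBS pH 7.4) preincubated 10 min at 37 °C with compound (from 10 mM stocks in 50% DMSO; final DMSO 5%, final thrombin 15.8 nM), then added to 3 mM D-Phe-Pip-Arg-pNA stock.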

Prothrombin [17] = target: T1, Prothrombin; conditions: 150 to 1000 uM
Prothrombin [18] = target: T1, Prothrombin; conditions: 150 to 1000 uM; remark: listed apart in the source
Prothrombin [19] = target: T1, Prothrombin; test: Inhibition of human thrombin assessed as inhibition of fibrinogen gamma-gamma chain formation at 250 uM after 5 mins by SDS-PAGE analysis
Summary of the method: (§3)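 Thrombin preincubated 10 min at 37 °C with compound, then mixed with human fibrinogen (3 mg/ml, containing factor XIII) in 50 mM TBS with 5 mM CaCl2; final thrombin 10.4 nM, 37 °C. Stopped at 5, 15, 30 min with urea/SDS/β-mercaptoethanol buffer. Run on 7.5% SDS-PAGE, Coomassie stained, scored for γ–γ dimer and α-polymer bands.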

[20] = target: Urokinase-type plasminogen activator (Homo sapiens, UniProt P00749); test: Inhibition of urokinase amidolytic activity (unknown origin)
Trypsin = Trypsin (Homo sapiens, UniProt P07477+P07478+P35030); test: Inhibition of trypsin amidolytic activity (unknown origin); format: protein assay
Prothrombin [21] = target: T1, Prothrombin; test: Inhibition of human thrombin assessed as inhibition of fibrinogen gamma-gamma chain formation at 250 uM after 15 mins by SDS-PAGE analysis; summary of the method: as §3
Prothrombin [22] = target: T1, Prothrombin; test: Inhibition of thrombin (unknown origin) assessed as hydrolysis of N-benzoyl-phenylalanylvalyl-arginine-paranitroanilide
Prothrombin [23] = target: T1, Prothrombin; test: Inhibition of human thrombin assessed as inhibition of fibrinogen polymerization at 1000 uM preincubated for 10 mins followed by fibrionogen addition measured for 20 mins
Summary of the method: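 Thrombin preincubated 10 min at 37 °C with compound, then added to human fibrinogen (3 mg/ml) in 50 mM TBS, 5 mM CaCl2, pH 7.4; final thrombin 10.4 nM. Turbidity at 595 nm read every 12 s for 20 min at 37 °C. Vmax expressed as % of solvent control; mean ± SD of 12 independent experiments in duplicate.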

Prothrombin [24] = target: T1, Prothrombin; test: Inhibition of human thrombin assessed as inhibition of fibrinogen alpha-polymer formation at 250 uM after 5 mins by SDS-PAGE analysis; summary of the method: as §3
Prothrombin [25] = target: T1, Prothrombin; test: Inhibition of human thrombin assessed as decrease in platelet aggregation at 25 to 250 uM preincubated for 10 mins measured for 10 mins by dual channel chrono-log aggregometric analysis
Summary of the method: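 Human plasma thrombin (17.6 nM in 50 mM TBS, pH 7.4) preincubated 10 min at 37 °C with compound from 50% DMSO stock (9:1 v/v). Added to gel-filtered human platelets in modified Tyrode's buffer (1.5 × 10^5/μl), pre-warmed 5 min at 37 °C with stirring; final thrombin 2.4 nM, DMSO 0.77%. Turbidimetric aggregation followed for 10 min. Given as % of solvent control; eight independent experiments in duplicate.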

Prothrombin [26] = target: T1, Prothrombin; test: Inhibition of human thrombin assessed as inhibition of fibrinogen alpha-polymer formation at 250 uM after 15 mins by SDS-PAGE analysis; summary of the method: as §3
Prothrombin [27] = target: T1, Prothrombin; test: Inhibition of human thrombin assessed as inhibition of band decaying corresponding to fibrinogen Aalpha chains at 15 uM after 5 mins by SDS-PAGE analysis; summary of the method: as §1
Prothrombin [28] = target: T1, Prothrombin; test: Inhibition of human thrombin assessed as inhibition of band decaying corresponding to fibrinogen gamma chains at 15 uM after 5 mins by SDS-PAGE analysis; summary of the method: as §1
Prothrombin [29] = target: T1, Prothrombin; test: Inhibition of human thrombin assessed as inhibition of fibrinogen polymerization at 50 uM preincubated for 10 mins followed by fibrionogen addition measured for 20 mins; summary of the method: as §2
Prothrombin [30] = target: T1, Prothrombin; test: Inhibition of human thrombin assessed as inhibition of fibrinogen alpha-polymer formation at 15 uM after 5 mins by SDS-PAGE analysis; summary of the method: as §1
Prothrombin [31] = target: T1, Prothrombin; test: Inhibition of human thrombin assessed as inhibition of fibrinogen gamma-gamma chain formation at 15 uM after 5 mins by SDS-PAGE analysis; summary of the method: as §1
Prothrombin [32] = target: T1, Prothrombin; conditions: 75 to 750 uM
Prothrombin [33] = target: T1, Prothrombin; conditions: 50 to 1000 uM

## Oc1cc(O)c2cc(O)c(-c3ccc(O)c(O)c3)[o+]c2c1
Prothrombin [1]
  inhibition: Active
Prothrombin [2]
  inhibition: Dose-dependent effect
Prothrombin [3]
  inhibition: inactive
Prothrombin [4]
  inhibition: inactive
Prothrombin [5]
  inhibition: Active
Prothrombin [6]
  inhibition: inactive
Prothrombin [7]
  inhibition: Dose-dependent effect
Prothrombin [8]
  inhibition: Active
Prothrombin [9]
  inhibition: inactive
Prothrombin [10]
  inhibition: Active
Prothrombin [11]
  RU: 2250
Prothrombin [12]
  inhibition: Dose-dependent effect

## Oc1cc(O)c2c(c1)O[C@H](c1ccc(O)c(O)c1)[C@@H](O)C2
Prothrombin [2]
  inhibition: Dose-dependent effect
Prothrombin [13]
  Ka: 2.03 ×10⁴ /M
Prothrombin [5]
  inhibition: Active
Prothrombin [7]
  inhibition: inactive
Prothrombin [14]
  inhibition: inactive
Prothrombin [15]
  inhibition: inactive

## O=C1C[C@@H](c2ccc(O)cc2)Oc2cc(O)cc(O)c21
Prothrombin [16]
  inhibition: inactive

## COc1ccc([C@@H]2CC(=O)c3c(O)cc(O[C@@H]4O[C@H](CO[C@@H]5O[C@@H](C)[C@H](O)[C@@H](O)[C@H]5O)[C@@H](O)[C@H](O)[C@H]4O)cc3O2)cc1O
Prothrombin [16]
  inhibition: inactive

## C[C@@H]1O[C@@H](O[C@H]2[C@H](Oc3cc(O)c4c(c3)O[C@H](c3ccc(O)cc3)CC4=O)O[C@H](CO)[C@@H](O)[C@@H]2O)[C@H](O)[C@H](O)[C@H]1O
Prothrombin [16]
  inhibition: inactive

## Oc1cc(O)c2c(c1)O[C@H](c1ccc(O)c(O)c1)[C@H](O)C2
Prothrombin [2]
  inhibition: Dose-dependent effect
Prothrombin [13]
  Ka: 1.92 ×10² /M
Prothrombin [5]
  inhibition: Active
Prothrombin [7]
  inhibition: inactive
Prothrombin [17]
  inhibition: inactive
Prothrombin [18]
  inhibition: inactive

## O=C(O)c1cc(O)c(O)c(O)c1
Prothrombin [16]
  inhibition: inactive

## COc1cc(C2Oc3cc([C@H]4Oc5cc(O)cc(O)c5C(=O)[C@@H]4O)ccc3OC2CO)ccc1O (some centres undefined) [SILIBININ]
Prothrombin [2]
  inhibition: Dose-dependent effect
Prothrombin [19]
  inhibition: Active
[20]
  IC50: 21 µM
Prothrombin [13]
  Ka: 5.39 ×10⁴ /M
Trypsin
  IC50: 3.7 µM
Prothrombin [5]
  inhibition: Active
Prothrombin [7]
  inhibition: Dose-dependent effect
Prothrombin [21]
  inhibition: inactive
Prothrombin [22]
  IC50: 20.9 µM
Prothrombin [23]
  inhibition: Active
Prothrombin [24]
  inhibition: Active
Prothrombin [11]
  RU: 1420
Prothrombin [25]
  inhibition: Active
Prothrombin [26]
  inhibition: inactive

## O=c1c(O)c(-c2ccc(O)c(O)c2)oc2cc(O)cc(O)c12 [QUERCETIN]
Prothrombin [27]
  inhibition: Active
Prothrombin [1]
  inhibition: Active
Prothrombin [2]
  inhibition: Dose-dependent effect
Prothrombin [28]
  inhibition: Active
[20]
  IC50: 12.1 µM
Prothrombin [13]
  Ka: 2.59 ×10⁷ /M
Prothrombin [29]
  inhibition: Active
Prothrombin [3]
  inhibition: inactive
Prothrombin [4]
  inhibition: inactive
Trypsin
  IC50: 15.4 µM
Prothrombin [5]
  inhibition: Active
Prothrombin [6]
  inhibition: inactive
Prothrombin [7]
  inhibition: Dose-dependent effect
Prothrombin [8]
  inhibition: Active
Prothrombin [22]
  IC50: 30 µM
Prothrombin [9]
  inhibition: inactive
Prothrombin [30]
  inhibition: Active
Prothrombin [31]
  inhibition: Active
Prothrombin [11]
  RU: 1880
Prothrombin [12]
  inhibition: Dose-dependent effect

## O=C(O)Cc1ccc(O)cc1
Prothrombin [16]
  inhibition: inactive

## O=C(/C=C/c1ccc(O)c(O)c1)O[C@@H]1C[C@](O)(C(=O)O)C[C@@H](O)[C@H]1O
Prothrombin [16]
  inhibition: inactive

## O=c1c(-c2ccc(O)cc2)coc2cc(O)cc(O)c12
Prothrombin [16]
  inhibition: inactive

## COc1ccc([C@@H]2CC(=O)c3c(O)cc(O)cc3O2)cc1O
Prothrombin [16]
  inhibition: inactive

## C[C@@H]1O[C@@H](OC[C@H]2O[C@@H](Oc3c(-c4ccc(O)c(O)c4)oc4cc(O)cc(O)c4c3=O)[C@H](O)[C@@H](O)[C@@H]2O)[C@H](O)[C@H](O)[C@H]1O
Prothrombin [16]
  inhibition: inactive

## OC[C@H]1O[C@@H](Oc2cc3c(O[C@@H]4O[C@H](CO)[C@@H](O)[C@H](O)[C@H]4O)cc(O)cc3[o+]c2-c2ccc(O)c(O)c2)[C@H](O)[C@@H](O)[C@@H]1O
Prothrombin [2]
  inhibition: Dose-dependent effect
Prothrombin [13]
  Ka: 1.15 ×10² /M
Prothrombin [7]
  inhibition: inactive
Prothrombin [32]
  inhibition: inactive
Prothrombin [33]
  inhibition: inactive

## O=C(O)/C=C/c1ccc(O)cc1
Prothrombin [16]
  inhibition: inactive

## Oc1cc(O)c2c(c1)O[C@H](c1ccc(O)c(O)c1)[C@H](O)[C@H]2c1c(O)cc(O)c2c1O[C@H](c1ccc(O)c(O)c1)[C@H](O)C2
Prothrombin [16]
  inhibition: inactive
